From ChEMBL document CHEMBL1212854, “The structure-activity relationships of A-ring-substituted aromathecin topoisomerase I inhibitors strongly support a camptothecin-like binding mode” (2010) come the findings set out here.

Molecules are shown by their SMILES. Activity calls are given as the source filed them. No cut-off for these calls is given here. Some results are limits rather than exact numbers.

Test [1] concerns the target T1, DNA topoisomerase 1 (Homo sapiens) (UniProt P11387).
T1 sequence (whole entry): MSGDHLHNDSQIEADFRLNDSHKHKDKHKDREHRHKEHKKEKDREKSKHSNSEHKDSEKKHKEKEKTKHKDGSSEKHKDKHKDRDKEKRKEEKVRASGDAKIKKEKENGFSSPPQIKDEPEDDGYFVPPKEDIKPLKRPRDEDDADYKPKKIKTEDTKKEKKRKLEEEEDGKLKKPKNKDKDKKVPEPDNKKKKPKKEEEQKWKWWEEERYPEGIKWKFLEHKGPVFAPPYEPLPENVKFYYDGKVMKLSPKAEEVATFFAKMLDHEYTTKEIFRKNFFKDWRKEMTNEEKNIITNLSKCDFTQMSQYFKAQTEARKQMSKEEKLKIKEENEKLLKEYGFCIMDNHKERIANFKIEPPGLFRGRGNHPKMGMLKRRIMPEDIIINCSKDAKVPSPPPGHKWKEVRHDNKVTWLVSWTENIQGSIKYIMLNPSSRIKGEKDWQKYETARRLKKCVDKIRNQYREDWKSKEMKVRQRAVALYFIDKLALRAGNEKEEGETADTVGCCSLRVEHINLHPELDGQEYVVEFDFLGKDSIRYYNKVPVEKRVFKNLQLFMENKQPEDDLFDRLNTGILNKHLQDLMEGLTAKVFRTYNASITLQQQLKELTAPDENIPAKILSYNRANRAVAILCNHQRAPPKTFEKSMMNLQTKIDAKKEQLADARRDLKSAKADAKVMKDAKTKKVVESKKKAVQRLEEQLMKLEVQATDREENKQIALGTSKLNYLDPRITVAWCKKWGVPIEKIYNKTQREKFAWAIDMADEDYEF
As to the kind of experiment: Inhibition of human recombinant Top1-mediated DNA cleavage at 0.1 to 100 uM after 20 mins relative to camptothecin. The arrangement: scale not given: the % may be the effect or the level left. The gist of the method:
(§1)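 Human recombinant Top1 purified from baculovirus. Substrate is a 117-bp oligonucleotide, about 2 nM, 3′-end labelled with 32P-dGTP by Klenow fill-in. Stopped with 0.5% SDS, run on 20% denaturing PAGE and phosphorimaged. Cleavage graded 0 to +++ against 1 μM camptothecin.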

Test [2] relates to NCI-60 human cancer cell line panel (Homo sapiens). Briefly: Cytotoxicity against NCI-60 human cancer cell line panel (mean) at 10 uM. The note with it: pooled result: one value given for 8 cell lines, strains, targets or settings, read-out: GI.
The next test relates to HOP-62. Briefly: Cytotoxicity against human HOP62 cells. The format is functional. In outline:
(§2)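 NCI 60-cell-line screen (eight solid-tumour subpanels plus leukemia). A one-dose pass at 10−5 M came first. Selected compounds were then run at five concentrations from 10−8 to 10−4 M. GI50 is the concentration giving 50% growth inhibition.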

Another test deals with HCT-116. As to the kind of experiment: Cytotoxicity against human HCT116 cells. The format is functional. In outline:
as §2

The next test deals with SF-539. Briefly: Cytotoxicity against human SF539 cells. The class given is functional. The gist of the method:
as §2

A further test relates to UACC-62. As to the kind of experiment: Cytotoxicity against human UACC62 cells. The class given is functional. In outline: as §2
A further test deals with SN12C. As to the kind of experiment: Cytotoxicity against human SN12C cells. The class given is functional. In outline:
as §2

For another test, the system named is DU-145. Briefly: Cytotoxicity against human DU145 cells. The format is functional. In outline:
as §2

Another test deals with MCF7. As to the kind of experiment: Cytotoxicity against human MCF7 cells. The class given is functional. In outline: as §2
Test [3] deals with T1, DNA topoisomerase 1 (Homo sapiens). Briefly: Inhibition of human recombinant Top1-mediated DNA cleavage at 1 uM after 20 mins relative to camptothecin. In outline: as §1
A further test concerns OVCAR-3. As to the kind of experiment: Cytotoxicity against human OVCAR-3 cells. The format is functional. In outline:
as §2

Take `O=c1c2ccccc2cc2n1Cc1c-2nc2cc(Cl)ccc2c1CN1CC[C@H](O)C1`: the Activity in [1] is 20%. For the same compound, the inhibition of growth at 10 µM in [2] was < 15%.

As to `Cc1cc2c(CN3CC[C@H](O)C3)c3c(nc2cc1F)-c1cc2ccccc2c(=O)n1C3`, the Activity in test [1] turned out to be 50%. For the same compound, the inhibition of growth at 10 µM in [2] was > 25%.

Consider `CN1CCN(Cc2c3c(nc4cc5c(cc24)OCCO5)-c2cc4ccccc4c(=O)n2C3)CC1`, for which, in test [1], the Activity amounted to 50%. The inhibition of growth at 10 µM in [2] is 23%.

Turning to `CC[C@@]1(O)C(=O)OCc2c1cc1n(c2=O)Cc2cc3ccccc3nc2-1` [CAMPTOTHECIN], the GI50 in the test with HOP-62 came out at 10 nM; in the test on HCT-116 it was 30 nM; in the test on SF-539, 10 nM; with UACC-62, 10 nM; with SN12C, 20 nM; in the test on DU-145 it was 10 nM. Further, halving of growth with MCF7 (GI50) required 10 nM. In addition, the outcome in test [3] was Active.

As to `Cc1cc2c(CNCCO)c3c(nc2cc1F)-c1cc2ccccc2c(=O)n1C3`, the GI50 with HOP-62 is 11200 nM; with HCT-116 it was 18400 nM; in the test on SF-539, 9230 nM; with UACC-62 it was 14200 nM; in the test with OVCAR-3, 16800 nM; with SN12C, 20200 nM. In addition, the GI50 with DU-145 was 12200 nM; in the test on MCF7 it was 1620 nM. In addition, the Activity in test [1] amounted to 50%. For the same compound, the inhibition of growth at 10 µM in test [2] is > 25%.

As for `O=c1c2ccccc2cc2n1Cc1c-2nc2ccc(Cl)cc2c1CNCCCn1ccnc1`, in [1], the Activity is 50%. In [2], the inhibition of growth at 10 µM was found to be 30%.

Consider `O=c1c2ccccc2cc2n1Cc1c-2nc2cc(Cl)ccc2c1Cn1ccnc1`, for which the Activity in [1] was determined as 0%. For the same compound, the inhibition of growth at 10 µM in test [2] is < 15%.

With `COc1cc2nc3c(c(CN4CC[C@H](O)C4)c2cc1OC)Cn1c-3cc2ccccc2c1=O`, in [1], the outcome was inactive. In addition, the inhibition of growth at 10 µM in test [2] came to 14.2%.

On to `O=c1c2ccccc2cc2n1Cc1c-2nc2cc3c(cc2c1CNCCCn1ccnc1)OCCO3`, for which, in [1], the Activity amounted to 50%. For the same compound, the inhibition of growth at 10 µM in test [2] is 14.3%.

As for `O=c1c2ccccc2cc2n1Cc1c-2nc2cc3c(cc2c1CCCNCCO)OCCO3`, the GI50 worked out at 1010 nM in the test on HOP-62; 820 nM in the test with HCT-116; 490 nM with SF-539; 460 nM in the test on UACC-62; 1840 nM in the test with OVCAR-3; 940 nM with SN12C. Also, the GI50 with DU-145 stood at 1020 nM; with MCF7, 270 nM. Also, in [1], the Activity was 0%.

Turning to `O=c1c2ccccc2cc2n1Cc1c-2nc2cc3c(cc2c1CN1CC[C@H](O)C1)OCCO3`, the GI50 in the test with HOP-62 stood at 1010 nM; in the test on HCT-116 it was 820 nM; with SF-539 it was 490 nM; in the test on UACC-62 it was 460 nM; with OVCAR-3, 1840 nM; in the test on SN12C, 940 nM. Further, the concentration for 50% growth inhibition (GI50) was 1020 nM with DU-145 and 270 nM with MCF7. Moreover, the Activity in [1] is 50%.

Consider `O=c1c2ccccc2cc2n1Cc1c-2nc2cc3c(cc2c1CNCCCN1CCOCC1)OCCO3`, for which, in test [1], the Activity was found to be 50%. For the same compound, the inhibition of growth at 10 µM in [2] is 10.8%.

In the case of `O=c1c2ccccc2cc2n1Cc1c-2nc2cc3c(cc2c1CNCCCn1ccnc1)OCO3`, the GI50 in the test with HOP-62 is 5010 nM; with HCT-116, 1320 nM; in the test on SF-539, 2140 nM; with UACC-62, 3390 nM; with OVCAR-3, 4260 nM; in the test on SN12C it was 5890 nM. The GI50 in the test with DU-145 stood at 2570 nM; with MCF7 it was 480 nM. The Activity in test [1] stood at 50%.

`O=c1c2ccccc2cc2n1Cc1c-2nc2cccc(Cl)c2c1CNCCCn1ccnc1`: the GI50 stood at 2510 nM in the test on HOP-62; 1580 nM in the test on HCT-116; 1900 nM in the test with SF-539; 7240 nM with UACC-62; 4900 nM in the test with OVCAR-3; 6030 nM with SN12C. In addition, the GI50 amounted to 1020 nM in the test with DU-145 and 550 nM with MCF7. Further, the Activity in test [1] was 75%.

For the compound `O=c1c2ccccc2cc2n1Cc1c-2nc2ccc(Cl)cc2c1Cn1ccnc1`, the GI50 amounted to 460 nM in the test with HOP-62; 400 nM with HCT-116; 390 nM in the test with SF-539; 310 nM in the test with UACC-62; 690 nM with OVCAR-3; 1540 nM with SN12C. For the same compound, the GI50 with DU-145 is 480 nM; in the test on MCF7, 190 nM. Moreover, the Activity in test [1] stood at 20%.

`CN1CCN(Cc2c3c(nc4cccc(Cl)c24)-c2cc4ccccc4c(=O)n2C3)CC1`: the GI50 in the test on HOP-62 amounted to 1860 nM; in the test with HCT-116 it was 1410 nM; with SF-539, 1510 nM; in the test with UACC-62, 15500 nM; in the test on OVCAR-3, 4170 nM; with SN12C it was 13800 nM. For the same compound, the GI50 with DU-145 turned out to be 9770 nM; in the test with MCF7, 1000 nM. Further, in test [1], the outcome was inactive.

Regarding `CN(C)CCCc1c2c(nc3cc4c(cc13)OCCO4)-c1cc3ccccc3c(=O)n1C2`, the Activity in test [1] amounted to 75%. Further, the inhibition of growth at 10 µM in test [2] came to 19%.

For the compound `O=c1c2ccccc2cc2n1Cc1c-2nc2cc3c(cc2c1Cn1ccnc1)OCCO3`, the GI50 with HOP-62 is 19500 nM; with HCT-116 it was > 100000 nM; in the test on SF-539, 4370 nM; in the test on UACC-62, 21400 nM; in the test with OVCAR-3, 18600 nM; with SN12C it was 81300 nM. The GI50 in the test on DU-145 was > 100000 nM; with MCF7, 300 nM. Besides, the Activity in [1] stood at 75%.

In the case of `O=c1c2ccccc2cc2n1Cc1c-2nc2cc3c(cc2c1CCl)OCCO3`, in test [1], the Activity worked out at 20%. In addition, the inhibition of growth at 10 µM in test [2] was determined as 10.3%.

On to `COc1cc2c3c(n(CCCNCCO)c(=O)c2cc1OC)-c1cc2c(cc1C3=O)OCO2` [LMP-744], for which the GI50 was 20 nM with HOP-62; 100 nM in the test with HCT-116; 40 nM with SF-539; 30 nM with UACC-62; 500 nM in the test with OVCAR-3; < 10 nM in the test with SN12C. Also, the GI50 in the test with DU-145 and in the test with MCF7 was < 10 nM in each case. Moreover, in [3], the outcome was Active.

Consider `O=c1c2ccccc2cc2n1Cc1c-2nc2cc(Cl)ccc2c1CNCCCn1ccnc1`, for which the GI50 stood at 2000 nM in the test on HOP-62; 1820 nM in the test with HCT-116; 1860 nM in the test with SF-539; 1910 nM in the test with UACC-62; 2040 nM in the test on OVCAR-3; 2090 nM in the test on SN12C. Besides, halving of growth in the test on MCF7 (GI50) required 1660 nM. Further, in test [1], the Activity was found to be 20%. Further, in test [2], the inhibition of growth at 10 µM is > 15%.

On to `CN1CCN(Cc2c3c(nc4cc5c(cc24)OCO5)-c2cc4ccccc4c(=O)n2C3)CC1`, for which the GI50 in the test on HOP-62 was 17000 nM; in the test with HCT-116, 1450 nM; with SF-539, 11700 nM; with UACC-62 it was 1620 nM; in the test on OVCAR-3, 16200 nM; with SN12C it was 2340 nM. The GI50 in the test on DU-145 is 51300 nM; with MCF7, 380 nM. Moreover, in test [1], the Activity is 50%.
